The record followed here is ChEMBL document CHEMBL1150392, “Synthesis and activity on rat aorta rings and rat pancreatic beta-cells of ring-opened analogues of benzopyran-type potassium channel activators” (Bioorg Med Chem, 2008).

The species entered for assay [1] is Rattus norvegicus. Nature of the assay: Activation of ATP-sensitive potassium channel in Wistar rat pancreatic beta islets assessed as glucose-induced residual insulin secretion at 50 uM relative to control.
Assay [2] deals with Aorta. As to the kind of experiment: Ratio of IC50 for inhibition of glucose-induced insulin secretion in Wistar rat pancreatic beta islets to ED50 for myorelaxant activity in Wistar rat aortic rings. It is filed as functional.
The species named for assay [3] is Rattus norvegicus. As to the kind of experiment: Activation of ATP-sensitive potassium channel in Wistar rat pancreatic beta islets assessed as glucose-induced residual insulin secretion at 10 uM relative to control.
Assay [4] in a line: Activation of ATP-sensitive potassium channel in Wistar rat pancreatic beta islets assessed as inhibition of glucose-induced insulin secretion.
The species named for assay [5] is Rattus norvegicus. Nature of the assay: Activation of ATP-sensitive potassium channel in potassium-depolarized Wistar rat aortic rings assessed as myorelaxant activity against KCl-induced contraction. The conditions noted are these: Aorta. It is filed as tissue-based. The method, boiled down: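 Aorta rings were taken from fed Wistar rats (180–220 g) and contracted with KCl 30 mM. Dose–response curves were run against the plateau phase.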

Bounds are passed on as bounds.

With `CC1=Nc2ccc(Cl)cc2S(=O)(=O)N1` [DIAZOXIDE], the figures for the Activity in assay [1] and in assay [3] were 27.9% and 71.7%, respectively. Further, the Ratio in assay [2] was 1. Besides, in assay [4], the IC50 – broadly, the concentration at which inhibition is half-maximal – came out at 19.7 µM. Moreover, the ED50 in assay [5] turned out to be 23.8 µM.
As to `COc1ccccc1CNC(=O)c1ccc([N+](=O)[O-])cc1`, the Activity in assay [1] came to 86.6%. Also, the ED50 in assay [5] is above 30 µM.
Turning to `COc1ccccc1CNC(=O)NS(=O)(=O)c1ccc(Cl)cc1`, the Activity in assay [1] was found to be 113%. Also, in assay [5], the ED50 is above 30 µM.
Take `COc1ccccc1CNC(=O)c1cccs1`: the Activity in assay [1] turned out to be 83.3%. In addition, in assay [5], the ED50 was above 30 µM.
For `CC1(C)Oc2ccc(C#N)cc2C(N2CCCC2=O)C1O` (configuration not stated) [CROMAKALIM], the Activity in assay [1] amounted to 77.2%; in assay [3], 94.7%. Besides, the Ratio in assay [2] was above 769. Moreover, the ED50 in assay [5] is 0.13 µM.
In the case of `CC(N/C(=N\C#N)Nc1ccncc1)C(C)(C)C` (configuration not stated), the Activity in assay [3] stood at 96%. Besides, the ED50 in assay [5] turned out to be 0.35 µM.
